Data on seven compounds can be found in article PMC9064050 (RSC Advances, 2019).

One test concerns Candida albicans. Kind of test: Kirby–Bauer agar disc diffusion. It counts as cell-based. Conditions: for zone of inhibition at 100 µM: Candida albicans, read-out: diameter of clear zone inhibition; for inhibition%: I = Candida albicans, eqn (20). The gist of the method: (§1)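 Kirby–Bauer disc diffusion on Mueller–Hinton agar (pH 7.2, autoclaved 121 °C for 15 min, ~4 mm deep, held 2–8 °C for 24 h). Plates spread with 24 h cultures. 6 mm discs loaded with 20 μL of 100 μM test compound. Bacteria incubated at 37 °C for 48 h; fungi at 22 °C for 7 days. Clear-zone diameter measured by ruler; % inhibition by eqn (20) against 6 mm control.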

Another test relates to Aspergillus niger. Kind of test: Kirby–Bauer agar disc diffusion. It counts as cell-based. As to conditions: for zone of inhibition at 100 µM: Aspergillus niger, read-out: diameter of clear zone inhibition; for inhibition%: H = Aspergillus niger, eqn (20). The method in brief: as §1
The next test has as its system Mucor indicus. Kind of test: Kirby–Bauer agar disc diffusion. As to conditions: for inhibition%: J = Mucor indicus, eqn (20); for zone of inhibition at 100 µM: Mucor indicus, read-out: diameter of clear zone inhibition. It counts as cell-based. The gist of the method:
as §1

Test [1] is described as follows: Ferric reducing antioxidant power. The gist of the method: (§2)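 Absorbance read at 517 nm (DPPH), 230 nm (hydroxyl), 590 nm (superoxide), 546 nm (nitric oxide) and 700 nm (FRAP). FRAP measures the rise in absorbance from Fe3+→Fe2+ reduction with ferricyanide. IC50 taken from % inhibition vs concentration plots.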
A short description of test [2]: DPPH radical scavenging assay. The gist of the method: as §2
A short description of test [3]: Nitric oxide scavenging assay. The method in brief: as §2
Test [4] in a line: Hydroxyl radical scavenging assay. The gist of the method:
as §2

Test [5] is described as follows: Superoxide scavenging assay. The gist of the method:
as §2

The next test deals with Pseudomonas aeruginosa. Kind of test: Kirby–Bauer agar disc diffusion. It counts as cell-based. Conditions: for inhibition%: D = (−)Pseudomonas aeruginosa, eqn (20); for zone of inhibition at 100 µM: Pseudomonas aeruginosa, read-out: diameter of clear zone inhibition. The gist of the method:
as §1

The test system of the next test is Shigella flexneri. Kind of test: Kirby–Bauer agar disc diffusion. Conditions: for inhibition%: E = (−)Shigella flexneri, eqn (20); for zone of inhibition at 100 µM: Shigella flexneri, read-out: diameter of clear zone inhibition. It counts as cell-based. The gist of the method: as §1
Test [6] relates to Chromobacterium violaceum. As to the kind of experiment: Kirby–Bauer agar disc diffusion. It counts as cell-based. Conditions: for inhibition%: C = (−)Chromobacterium violaceum, eqn (20); for zone of inhibition at 100 µM: Chromobacterium violaceum, read-out: diameter of clear zone inhibition. The gist of the method: as §1
In the next test the test system is Bacillus cereus. Kind of test: Kirby–Bauer agar disc diffusion. It counts as cell-based. Conditions: for zone of inhibition at 100 µM: Bacillus cereus, read-out: diameter of clear zone inhibition; for inhibition%: G = (+)Bacillus cereus, eqn (20). The method in brief:
as §1

The next test has as its system Staphylococcus aureus. As to the kind of experiment: Kirby–Bauer agar disc diffusion. It counts as cell-based. Conditions: for inhibition%: F = (+)Staphylococcus aureus, eqn (20); for zone of inhibition at 100 µM: Staphylococcus aureus, read-out: diameter of clear zone inhibition. The method in brief:
as §1

In test [7] the test system is Salmonella enteric serovar typhi. Kind of test: Kirby–Bauer agar disc diffusion. It counts as cell-based. As to conditions: for inhibition%: B = (−)Salmonella enteric serovar typhi, eqn (20); for zone of inhibition at 100 µM: Salmonella, TYPHI, read-out: diameter of clear zone inhibition. The method in brief:
as §1

The next test deals with Escherichia coli. As to the kind of experiment: Kirby–Bauer agar disc diffusion. It counts as cell-based. As to conditions: for inhibition%: A = (−) Escherichia coli, from zone diameter, eqn (20); for zone of inhibition at 100 µM: Escherichia coli, read-out: diameter of clear zone inhibition. The gist of the method:
as §1

A further test relates to EB–DNA. Conditions: at the concentration of 50 μM EB; cited from earlier work.
In the next test the test system is breast (MCF-7). Kind of test: In vitro anticancer MTT assay. It counts as cell-based, human. As to conditions: 50% cell death following 72 h exposure. The gist of the method:
(§3)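 MTT viability: cells seeded at 1 × 10^5 per well and incubated 24 h at 37 °C, 5% CO2. Treated with test compound at 10–100 μg mL−1 (from DMSO). Medium removed, wells PBS-washed, RPMI-1640 plus MTT (5 mg mL−1 solution) added for 4 h at 37 °C. Formazan dissolved in DMSO, read at 570 nm. Triplicate wells; IC50 from % viability; cisplatin as reference.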

In a further test the test system is human lung cancer (A549). As to the kind of experiment: In vitro anticancer MTT assay. It counts as cell-based. Conditions: 50% cell death following 72 h exposure. The method in brief:
as §3

A further test concerns liver cancer (HepG2). Kind of test: In vitro anticancer MTT assay. It counts as cell-based, human. As to conditions: 50% cell death following 72 h exposure. The gist of the method: as §3
The test system of test [8] is normal human dermal fibroblast (NHDF). As to the kind of experiment: MTT assay on normal cells. It counts as cell-based. Conditions: normal cell line; 50% cell death following 72 h exposure. The method in brief:
as §3

Consider `CC(=O)N1CCN(c2ccc(OCC3COC(Cn4ccnc4)(c4ccc(Cl)cc4Cl)O3)cc2)CC1` (stereo not shown) [Ketokonazole, ketokonazole], for which the zone of inhibition at 100 µM with Candida albicans is 18 mm; in the test on Aspergillus niger it was 16 mm; in the test with Mucor indicus it was 18 mm. The inhibition% with Candida albicans is listed as 67%; with Aspergillus niger, 63%; with Mucor indicus, 67%.
In the case of `C[C@@H]1[C@H](O)[C@@H](C)/C=C/C=C/C=C/C=C/C=C/C=C/C=C/[C@H](O[C@@H]2O[C@H](C)[C@@H](O)[C@H](N)[C@@H]2O)C[C@@H]2O[C@](O)(C[C@@H](O)C[C@@H](O)[C@H](O)CC[C@@H](O)C[C@@H](O)CC(=O)O[C@H]1C)C[C@H](O)[C@H]2C(=O)O` [Amphotericin B, amphotericin B], the zone of inhibition at 100 µM in the test on Candida albicans came out at 17 mm; in the test with Aspergillus niger, 15 mm; with Mucor indicus, 17 mm. Further, the inhibition% came out at 65% in the test with Candida albicans, 60% with Aspergillus niger and 65% in the test on Mucor indicus.
Turning to `O=C1O[C@H]([C@@H](O)CO)C(O)=C1O` [Ascorbic acid, ascorbic acid], in test [1] (240 µM, 700 nm), the “% Inhibition, ferric reducing power” value amounted to 88.67%. For the same compound, the IC50 in test [1] (read-out: IC50, ferric reducing power) turned out to be 160 µM; in test [2] (read-out: IC50, DPPH) it was 80 µM; in test [3] (read-out: IC50, nitric oxide) it was 200 µM; in test [4] (read-out: IC50, hydroxyl radical) it was 160 µM; in [5] (read-out: IC50, superoxide), 120 µM. Moreover, the “% Inhibition, DPPH” value in [2] (240 µM, 517 nm) was 82.75%. In addition, in test [3] (240 µM, 546 nm), the “% Inhibition, nitric oxide” value was 72.73%. In test [4] (240 µM, 230 nm), the “% Inhibition, hydroxyl radical” value was determined as 78.83%. In test [5] (240 µM, 590 nm), the “% Inhibition, superoxide” value is 84.85%.
For `[H]/N=C(/N)N[C@H]1[C@H](O)[C@@H](O)[C@H](O[C@@H]2O[C@@H](C)[C@](O)(C=O)[C@H]2O[C@@H]2O[C@@H](CO)[C@H](O)[C@@H](O)[C@@H]2NC)[C@@H](N/C(N)=N\[H])[C@@H]1O` [Streptomycin, streptomycin], the inhibition% stood at 71% in the test on Pseudomonas aeruginosa; 76% in the test on Shigella flexneri; 75% in [6]; 71% in the test with Bacillus cereus; 71% in the test on Staphylococcus aureus; 77% in [7]. In the test on Escherichia coli, the inhibition% was determined as 75%. Further, the zone of inhibition at 100 µM with Pseudomonas aeruginosa was 21 mm; with Shigella flexneri it was 25 mm; in test [6] it was 24 mm; in the test on Bacillus cereus, 21 mm; with Staphylococcus aureus, 21 mm; in [7] it was 26 mm. The zone of inhibition at 100 µM with Escherichia coli worked out at 24 mm.
For the compound `CC[n+]1c(-c2ccccc2)c2cc(N)ccc2c2ccc(N)cc21` [EB, ethidium bromide], the “KEB (binding constant of EB to DNA)” value in the test with EB–DNA was 10^7 M^−1.
With `N.N.[Cl][Pt][Cl]` [Cisplatin, cisplatin], the “IC50 MCF-7” value in the test on breast (MCF-7) came out at 06.11 µg/mL. In the test on human lung cancer (A549), the “IC50 A549” value came to 09.62 µg/mL. Also, the “IC50 HepG2” value with liver cancer (HepG2) was 06.94 µg/mL. The “IC50 NHDF” value in test [8] amounted to 08.08 µg/mL.
For `NCC[C@H](O)C(=O)N[C@@H]1C[C@H](N)[C@@H](O[C@H]2O[C@H](CN)[C@@H](O)[C@H](O)[C@H]2O)[C@H](O)[C@H]1O[C@H]1O[C@H](CO)[C@@H](O)[C@H](N)[C@H]1O` [Amikacin, amikacin], the inhibition% with Pseudomonas aeruginosa is listed as 70%; with Shigella flexneri, 70%; in [6], 75%; in the test with Bacillus cereus, 70%; in the test with Staphylococcus aureus, 70%; in [7], 73%. Besides, the inhibition% in the test with Escherichia coli is listed as 73%. Besides, the zone of inhibition at 100 µM in the test with Pseudomonas aeruginosa was 20 mm; in the test with Shigella flexneri, 20 mm; in [6], 24 mm; in the test on Bacillus cereus it was 20 mm; in the test on Staphylococcus aureus, 20 mm; in test [7], 22 mm. Besides, the zone of inhibition at 100 µM in the test with Escherichia coli is 22 mm.
